Assay results published in ChEMBL document CHEMBL1153726, “Synthesis and anticancer activity of sclerophytin-inspired hydroisobenzofurans” (Bioorg Med Chem Lett, 2009).

Columns and labels:
Format in all cases: functional
SNB-19 = experiment: Growth inhibition of human SNB19 cells at 1 uM after 96 hrs by MTT assay; design: scale not given: the % may be the effect or the level left
SK-MEL-2 = experiment: Growth inhibition of human SK-MEL-2 cells at 10 uM after 96 hrs by MTT assay; design: scale not given: the % may be the effect or the level left
OVCAR-5 = experiment: Growth inhibition of human OVCAR5 cells after 96 hrs by MTT assay; conditions: OVCAR-5, 96 h
Method in brief: (§1)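 Tested in the NCI 60-cell-line panel in five-dose format; GI50 and LC50 values reported for each cell line.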

LOX IMVI = experiment: Growth inhibition of human LOXIMVI cells at 1 uM after 96 hrs by MTT assay; design: scale not given: the % may be the effect or the level left
EKVX = experiment: Growth inhibition of human EKVX cells after 96 hrs by MTT assay
Method in brief: (§2)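 Run in the NCI 60 human tumour cell line panel as a five-dose assay. GI50 and LC50 were reported for each cell line.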

M14 [1] = experiment: Growth inhibition of human M14 cells at 10 nM after 96 hrs by MTT assay; design: scale not given: the % may be the effect or the level left
IGROV-1 [2] = experiment: Growth inhibition of human IGROV1 cells at 1 nM after 96 hrs by MTT assay; design: scale not given: the % may be the effect or the level left
MCF7 [3] = experiment: Growth inhibition of human MCF7 cells at 10 uM after 96 hrs by MTT assay; design: scale not given: the % may be the effect or the level left
HOP-62 = experiment: Growth inhibition of human HOP62 cells at 10 uM after 96 hrs by MTT assay; design: scale not given: the % may be the effect or the level left
SR = experiment: Growth inhibition of human SR cells at 10 nM after 96 hrs by MTT assay; design: scale not given: the % may be the effect or the level left
U-251 [4] = experiment: Growth inhibition of human U251 cells at 100 nM after 96 hrs by MTT assay; design: scale not given: the % may be the effect or the level left
PC-3 [5] = experiment: Growth inhibition of human PC3 cells after 96 hrs by MTT assay; conditions: PC-3, 96 h; method in brief: as §1
[6] = Growth inhibition of human RPMI8266 cells at 10 uM after 96 hrs by MTT assay; design: scale not given: the % may be the effect or the level left
SF-295 [7] = experiment: Growth inhibition of human SF295 cells at 100 nM after 96 hrs by MTT assay; design: scale not given: the % may be the effect or the level left
HCT-15 = experiment: Growth inhibition of human HCT15 cells after 96 hrs by MTT assay; conditions: HCT-15, 96 h; method in brief: as §2
CAKI-1 = experiment: Growth inhibition of human Caki1 cells at 100 nM after 96 hrs by MTT assay; design: scale not given: the % may be the effect or the level left
NCI-H522 = experiment: Growth inhibition of human NCI-H522 cells at 1 nM after 96 hrs by MTT assay; design: scale not given: the % may be the effect or the level left
ACHN = experiment: Growth inhibition of human ACHN cells after 96 hrs by MTT assay
COLO 205 = experiment: Growth inhibition of human COLO205 cells at 1 uM after 96 hrs by MTT assay; design: scale not given: the % may be the effect or the level left
KM12 = experiment: Growth inhibition of human KM12 cells at 10 nM after 96 hrs by MTT assay; design: scale not given: the % may be the effect or the level left
SF-295 [8] = experiment: Growth inhibition of human SF295 cells after 96 hrs by MTT assay; conditions: SF-295, 96 h; method in brief: as §1
[9] = Growth inhibition of human RPMI8266 cells at 10 nM after 96 hrs by MTT assay; design: scale not given: the % may be the effect or the level left
U-251 [10] = experiment: Growth inhibition of human U251 cells after 96 hrs by MTT assay; conditions: U-251, 96 h; method in brief: as §1
PC-3 [11] = experiment: Growth inhibition of human PC3 cells at 10 nM after 96 hrs by MTT assay; design: scale not given: the % may be the effect or the level left
MCF7 [12] = experiment: Growth inhibition of human MCF7 cells at 100 nM after 96 hrs by MTT assay; design: scale not given: the % may be the effect or the level left
UACC-62 = experiment: Growth inhibition of human UACC62 cells at 1 uM after 96 hrs by MTT assay; design: scale not given: the % may be the effect or the level left
NCI-H460 = experiment: Growth inhibition of human NCI-H460 cells at 10 nM after 96 hrs by MTT assay; design: scale not given: the % may be the effect or the level left
U-251 [13] = experiment: Growth inhibition of human U251 cells at 1 uM after 96 hrs by MTT assay; design: scale not given: the % may be the effect or the level left
MDA-MB-435 = experiment: Growth inhibition of human MDA-MB-435 cells at 1 nM after 96 hrs by MTT assay; design: scale not given: the % may be the effect or the level left
HOP-92 = experiment: Growth inhibition of human HOP92 cells at 1 nM after 96 hrs by MTT assay; design: scale not given: the % may be the effect or the level left
IGROV-1 [14] = experiment: Growth inhibition of human IGROV1 cells at 10 uM after 96 hrs by MTT assay; design: scale not given: the % may be the effect or the level left
TK-10 = experiment: Growth inhibition of human TK10 cells after 96 hrs by MTT assay; conditions: TK-10, 96 h; method in brief: as §1
HT-29 = experiment: Growth inhibition of human HT-29 cells at 1 nM after 96 hrs by MTT assay; design: scale not given: the % may be the effect or the level left
[15] = Growth inhibition of human […] cells after 96 hrs by MTT assay; method in brief: as §1
M14 [16] = experiment: Growth inhibition of human M14 cells at 1 uM after 96 hrs by MTT assay; design: scale not given: the % may be the effect or the level left
BT-549 = experiment: Growth inhibition of human BT549 cells at 10 nM after 96 hrs by MTT assay; design: scale not given: the % may be the effect or the level left
HCC 2998 = experiment: Growth inhibition of human HCC2998 cells at 100 nM after 96 hrs by MTT assay; design: scale not given: the % may be the effect or the level left
RXF 393 = experiment: Growth inhibition of human RXF393 cells at 1 nM after 96 hrs by MTT assay; design: scale not given: the % may be the effect or the level left
SNB-75 = experiment: Growth inhibition of human SNB75 cells at 10 uM after 96 hrs by MTT assay; design: scale not given: the % may be the effect or the level left
[17] = read-out: Log10GI50 (converted)
[18] = read-out: Log10LC50 (converted)
[19] = read-out: LC50 (the source's name)

C=C(C)[C@H]1CC=C(C)C2=CO[C@@H](c3ccccc3F)[C@@H]21
Activity (SNB-19): 54%
Activity (SK-MEL-2): 71.47%
GI50 (OVCAR-5; read-out: GI50): 23.6 µM
LC50 (50% lethal concentration) (OVCAR-5; read-out: LC50): 72.3 µM
GI50 (OVCAR-5; [17]): 23.4 µM
LC50 (50% lethal concentration) (OVCAR-5; [18]): 72.4 µM
TGI (OVCAR-5; read-out: Log10TGI (converted)): 41.7 µM
TGI (OVCAR-5; read-out: TGI): 41.3 µM
Activity (LOX IMVI): 33%
GI50 (EKVX; read-out: GI50): 3.37 µM
CC50 (EKVX; [19]): 80.3 µM
GI50 (EKVX; [17]): 3.39 µM
CC50 (EKVX; [18]): 79.4 µM
TGI (EKVX; read-out: Log10TGI (converted)): 19.5 µM
TGI (EKVX; read-out: TGI): 19.4 µM
Activity (M14 [1]): 89%
Activity (IGROV-1 [2]): 91%
Activity (MCF7 [3]): 93.7%
Activity (HOP-62): 108.33%
Activity (SR): 81%
Activity (U-251 [4]): 80%
GI50 (PC-3 [5]; read-out: GI50): 2.49 µM
CC50 (PC-3 [5]; [19]): 57.2 µM
GI50 (PC-3 [5]; [17]): 2.51 µM
CC50 (PC-3 [5]; [18]): 57.5 µM
TGI (PC-3 [5]; read-out: Log10TGI (converted)): 16.6 µM
TGI (PC-3 [5]; read-out: TGI): 16.5 µM
Activity [6]: 18.49%
Activity (SF-295 [7]): 88%
GI50 (HCT-15; read-out: GI50): 4.38 µM
CC50 (HCT-15; [19]): 51 µM
GI50 (HCT-15; [17]): 4.37 µM
CC50 (HCT-15; [18]): 51.3 µM
TGI (HCT-15; read-out: Log10TGI (converted)): 18.6 µM
TGI (HCT-15; read-out: TGI): 18.6 µM
Activity (CAKI-1): 87%
Activity (NCI-H522): 82%
GI50 (ACHN; read-out: GI50): 6.39 µM
CC50 (ACHN; [19]): 43.8 µM
GI50 (ACHN; [17]): 6.46 µM
CC50 (ACHN; [18]): 43.7 µM
TGI (ACHN; read-out: Log10TGI (converted)): 19.1 µM
TGI (ACHN; read-out: TGI): 19 µM
Activity (COLO 205): 50%
Activity (KM12): 93%
GI50 (SF-295 [8]; read-out: GI50): 4.49 µM
CC50 (SF-295 [8]; [19]): 45.7 µM
GI50 (SF-295 [8]; [17]): 4.47 µM
CC50 (SF-295 [8]; [18]): 45.7 µM
TGI (SF-295 [8]; read-out: Log10TGI (converted)): 17.4 µM
TGI (SF-295 [8]; read-out: TGI): 17.6 µM
Activity [9]: 56%
GI50 (U-251 [10]; read-out: GI50): 3.06 µM
CC50 (U-251 [10]; [19]): 37.7 µM
GI50 (U-251 [10]; [17]): 3.09 µM
CC50 (U-251 [10]; [18]): 38 µM
TGI (U-251 [10]; read-out: Log10TGI (converted)): 14.1 µM
TGI (U-251 [10]; read-out: TGI): 14.2 µM
Activity (PC-3 [11]): 89%
Activity (MCF7 [12]): 83%
Activity (UACC-62): 29%
Activity (NCI-H460): 97%
Activity (U-251 [13]): 18%
Activity (MDA-MB-435): 92%
Activity (HOP-92): 88%
Activity (IGROV-1 [14]): 65.74%
GI50 (TK-10; read-out: GI50): 8.93 µM
CC50 (TK-10; [19]): 88.9 µM
GI50 (TK-10; [17]): 8.91 µM
CC50 (TK-10; [18]): 89.1 µM
TGI (TK-10; read-out: Log10TGI (converted)): 28.8 µM
TGI (TK-10; read-out: TGI): 29.1 µM
Activity (HT-29): 98%
GI50 ([15]; read-out: GI50): 0.148 µM
CC50 [15, 19]: 9.36 µM
GI50 [15, 17]: 0.148 µM
CC50 [15, 18]: 9.33 µM
TGI ([15]; read-out: Log10TGI (converted)): 2 µM
TGI ([15]; read-out: TGI): 2.01 µM
Activity (M14 [16]): 43%
Activity (BT-549): 84%
Activity (HCC 2998): 97%
Activity (RXF 393): 94%
Activity (SNB-75): 80.72%
